Measured values as given in ChEMBL document CHEMBL4316610, “Synthesis and Biological Studies of (+)-Liquiditerpenoic Acid A (Abietopinoic Acid) and Representative Analogues: SAR Studies” (J Nat Prod, 2019).
Active and inactive are the calls of the source. The rule behind the calls is not given here.

Columns and labels:
A549 [1] = assay: Antiproliferative activity against human A549 cells after 48 hrs by SRB assay; type: functional; conditions: A549, 48 h
HBL-100 [2] = assay: Antiproliferative activity against human HBL100 cells after 48 hrs by SRB assay; type: functional; conditions: HBL-100, 48 h
HeLa [3] = assay: Antiproliferative activity against human HeLa cells after 48 hrs by SRB assay; type: functional
SW1573 [4] = assay: Antiproliferative activity against human SW1573 cells after 48 hrs by SRB assay; type: functional; conditions: SW1573, 48 h
T47D [5] = assay: Antiproliferative activity against human T47D cells after 48 hrs by SRB assay; type: functional
WiDr [6] = assay: Antiproliferative activity against human WiDr cells after 48 hrs by SRB assay; type: functional
NALM-6 [7] = assay: Antiproliferative activity against human NALM6 cells after 72 hrs by CellTiter-Glo luminescent cell viability assay; type: functional, cell-based; conditions: NALM-6, 72 h
[8] = Antiproliferative activity against mouse leukemia cells overexpressing BCR/ABL after 72 hrs by CellTiter-Glo luminescent cell viability assay; type: functional, cell-based
KOPN-8 [9] = assay: Antiproliferative activity against human KOPN8 cells after 72 hrs by CellTiter-Glo luminescent cell viability assay; type: functional, cell-based; conditions: KOPN-8, 72 h
SUP-B15 = assay: Antiproliferative activity against human SUP-B15 cells after 72 hrs by CellTiter-Glo luminescent cell viability assay; type: functional, cell-based; conditions: SUP-B15, 72 h
UoC-B1 = assay: Antiproliferative activity against human UOCB1 cells after 72 hrs by CellTiter-Glo luminescent cell viability assay; type: functional, cell-based; conditions: UoC-B1, 72 h
BJ = assay: Antiproliferative activity against human BJ cells after 72 hrs by CellTiter-Glo luminescent cell viability assay; type: ADME, cell-based
NALM-6 [10] = assay: Induction of apoptosis in human NALM6 cells at 10 uM after 24 hrs by Annexin V-FITC/propidium iodide staining-based flow cytometric analysis; type: functional, cell-based
Summary of the method: (§1)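 Phosphatidylserine exposure read by Annexin V-FITC/propidium iodide flow cytometry; DNA content by PI staining for cell-cycle distribution.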

KOPN-8 [11] = assay: Induction of apoptosis in human KOPN8 cells assessed as late apoptotic cells at 20 uM after 32 hrs by Annexin V-FITC/propidium iodide staining-based flow cytometric analysis relative to control; type: functional
NALM-6 [12] = assay: Cell cycle arrest in human NALM6 cells assessed as accumulation at G0/G1 phase at 10 uM after 24 hrs by propidium iodide staining-based flow cytometric analysis; type: functional; summary of the method: as §1
NALM-6 [13] = assay: Cell cycle arrest in human NALM6 cells assessed as accumulation at G2/M phase at 10 uM after 24 hrs by propidium iodide staining-based flow cytometric analysis; type: functional; summary of the method: as §1
[14] = target: T1, GABA-A receptor; alpha-1/beta-2/gamma-2 (Homo sapiens) (UniProt P14867+P47870+P18507); assay: Modulation of recombinant wild type GABAA receptor alpha1beta2gamma2S (unknown origin) expressed in Xenopus laevis oocytes assessed as increase in GABA-evoked chloride current at 10 uM at -70 mV holding potential by two-microelectrode voltage clamp assay relative to control; type: cell-based
Summary of the method: (§2)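 Two-microelectrode voltage clamp at -70 mV on Xenopus laevis oocytes expressing α1β2γ2S GABA-A receptors. GABA EC5 (4-5 μM), set individually for each oocyte, applied for 20 s alone, then co-applied with compound at 10 or 100 μM. Potentiation of GABA-evoked current is reported. Dehydroabietic acid served as positive control. Mean ± SEM from at least three oocytes and two oocyte batches.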

[15] = target: T1, GABA-A receptor; alpha-1/beta-2/gamma-2 (Homo sapiens); assay: Modulation of recombinant wild type GABAA receptor alpha1beta2gamma2S (unknown origin) expressed in Xenopus laevis oocytes assessed as increase in GABA-evoked chloride current at 100 uM at -70 mV holding potential by two-microelectrode voltage clamp assay relative to control; type: cell-based; summary of the method: as §2
[16] = Cytotoxicity against mouse J774 cells assessed as reduction in cell viability after 48 hrs by resazurin dye-based fluorometric analysis
Summary of the method: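 The CC50 is taken as the concentration giving a 50% reduction in cell viability of treated cultures compared with untreated cells.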

Leishmania amazonensis = assay: Antileishmanial activity against Leishmania amazonensis MHOM/Br/79/Mari promastigotes after 48 hrs by resazurin dye-based fluorometric analysis; type: functional, organism-based
Summary of the method: (§3)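 The IC50 is taken as the compound concentration giving a 50% reduction in parasites, reported with SD.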

Leishmania guyanensis = assay: Antileishmanial activity against Leishmania guyanensis 141/93 promastigotes after 48 hrs by resazurin dye-based fluorometric analysis; type: functional, organism-based; summary of the method: as §3
Leishmania donovani = assay: Antileishmanial activity against Leishmania donovani MHOM/IN/80/DD8 promastigotes after 48 hrs by resazurin dye-based fluorometric analysis; type: functional, organism-based; summary of the method: as §3
Leishmania infantum = assay: Antileishmanial activity against Leishmania infantum MCAN/ES/96/BCN150 promastigotes after 48 hrs by resazurin dye-based fluorometric analysis; type: functional, organism-based; summary of the method: as §3
[17] = Selectivity index, ratio of CC50 for mouse J774 cells to IC50 for Leishmania amazonensis MHOM/Br/79/Mari promastigotes; type: toxicity; conditions: read-out: Ratio CC50/IC50
[18] = Selectivity index, ratio of CC50 for mouse J774 cells to IC50 for Leishmania guyanensis 141/93 promastigotes; type: toxicity; conditions: read-out: Ratio CC50/IC50
[19] = Selectivity index, ratio of CC50 for mouse J774 cells to IC50 for Leishmania donovani MHOM/IN/80/DD8 promastigotes; type: toxicity; conditions: read-out: Ratio CC50/IC50
[20] = Selectivity index, ratio of CC50 for mouse J774 cells to IC50 for Leishmania infantum MCAN/ES/96/BCN150 promastigotes; type: toxicity; conditions: read-out: Ratio CC50/IC50
A549 [21] = assay: Antiproliferative activity against human A549 cells; type: functional
HBL-100 [22] = assay: Antiproliferative activity against human HBL100 cells; type: functional
HeLa [23] = assay: Antiproliferative activity against human HeLa cells; type: functional
SW1573 [24] = assay: Antiproliferative activity against human SW1573 cells; type: functional
T47D [25] = assay: Antiproliferative activity against human T47D cells; type: functional
WiDr [26] = assay: Antiproliferative activity against human WiDr cells; type: functional
[27] = Leishmania amazonensis, MHOM/Br/79/Mari, 48 h, read-out: IC50
[28] = Leishmania guyanensis, 141/93, 48 h, read-out: IC50
[29] = Leishmania donovani, MHOM/IN/80/DD8, 48 h, read-out: IC50
[30] = Leishmania donovani, MHOM/IN/80/DD8, 48 h, read-out: log(1/IC50) (converted)
[31] = Leishmania infantum, MCAN/ES/96/BCN150, 48 h, read-out: IC50

| Compound | Activity [14] [%] | Activity [15] [%] | CC50 at 48 h [16] [µM] | IC50 (Leishmania amazonensis; [27]) [µM] | IC50 (Leishmania guyanensis; [28]) [µM] | IC50 (Leishmania donovani; [29]) [µM] | IC50 (Leishmania donovani; [30]) [µM] | IC50 (Leishmania infantum; [31]) [µM] | selectivity ratio [17] | selectivity ratio [18] | selectivity ratio [19] | selectivity ratio [20] | also measured |
| --- | --- | --- | --- | --- | --- | --- | --- | --- | --- | --- | --- | --- | --- |
| COC(=O)[C@]1(C)CCC[C@]2(C)c3cc(OC(C)=O)c(C(C)C)cc3CC[C@@H]12 | 5.1 | 26.3 | 26.5 | 3.2 | 5.5 | 8.1 | 8.12 | 1.3 | 8.2 | 4.8 | 3.3 | 20.4 | GI50 (A549 [1]): 11 µM; GI50 (HBL-100 [2]): 15 µM; GI50 (HeLa [3]): 4.4 µM; GI50 (SW1573 [4]): 12 µM; GI50 (T47D [5]): 14 µM; GI50 (WiDr [6]): 16 µM; EC50 (NALM-6 [7]): 8.8 µM; EC50 [8]: 14.3 µM; EC50 (KOPN-8 [9]): 21 µM; EC50 (SUP-B15): 20.2 µM; EC50 (UoC-B1): > 40 µM; EC50 (BJ): Non-Toxic; Activity (NALM-6 [10]): inactive; Activity (KOPN-8 [11]): >85%; Activity (NALM-6 [12]): Active; Activity (NALM-6 [13]): Active |
| COC(=O)[C@]1(C)CCC[C@]2(C)c3cc(O)c(C(C)C)cc3CC[C@@H]12 | 23.7 | 378 | 34.2 | 3.9 | 5.9 | 9.21 | 9.21 | 5 | 8.7 | 5.8 | 3.7 | 6.8 | GI50 (A549 [1]): 9.4 µM; GI50 (HBL-100 [2]): 9.7 µM; GI50 (HeLa [3]): 5.8 µM; GI50 (SW1573 [4]): 11 µM; GI50 (T47D [5]): 19 µM; GI50 (WiDr [6]): 23 µM |
| COC(=O)[C@]1(C)CCC[C@]2(C)c3ccc(C(C)C)cc3CC[C@@H]12 [METHYL DEHYDROABIETATE] | – | – | – | – | – | – | – | – | – | – | – | – | GI50 (A549 [21]): 15 µM; GI50 (HBL-100 [22]): 19 µM; GI50 (HeLa [23]): 15 µM; GI50 (SW1573 [24]): 22 µM; GI50 (T47D [25]): 16 µM; GI50 (WiDr [26]): 10 µM |
| CC(C)c1cc2c(cc1O)[C@@]1(C)CCC[C@@](C)(CO)[C@@H]1CC2 [18-HYDROXYFERRUGINOL] | 29.3 | 154 | 23.4 | 7.7 | 12.5 | 13.9 | 13.9 | 0.7 | 3 | 1.9 | 1.7 | 33.4 | – |
| COc1cc([C@@H]2c3cc4c(cc3[C@@H](O[C@@H]3O[C@@H]5CO[C@@H](C)O[C@H]5[C@H](O)[C@H]3O)[C@H]3COC(=O)[C@H]23)OCO4)cc(OC)c1O [ETOPOSIDE] | – | – | – | – | – | – | – | – | – | – | – | – | GI50 (A549 [1]): 1.5 µM; GI50 (HBL-100 [2]): 1.4 µM; GI50 (HeLa [3]): 3.3 µM; GI50 (SW1573 [4]): 15 µM; GI50 (T47D [5]): 22 µM; GI50 (WiDr [6]): 23 µM |
| CCCCCCCCCCCCCCCCOP(=O)([O-])OCC[N+](C)(C)C [MILTEFOSINE] | – | – | – | – | – | – | – | – | 2.9 | 7.5 | 909 | 40.1 | – |
| CC(C)c1cc2c(cc1O)[C@@]1(C)CCC[C@@](C)(CO)[C@@H]1CC2=O | 4.5 | -30.3 | 14.4 | 10.2 | 16.5 | 19.7 | 19.7 | 9.7 | 1.4 | 0.9 | 0.7 | 1.5 | – |
| CC(C)c1cc2c(cc1O)[C@@]1(C)CCC[C@@](C)(C(=O)O)[C@@H]1CC2=O | -2 | -21.1 | 219 | – | – | – | – | – | – | – | – | – | IC50 (Leishmania amazonensis): Not Active; IC50 (Leishmania guyanensis): Not Active; IC50 (Leishmania donovani): Not Active; IC50 (Leishmania infantum): Not Active |
| CN[C@@H]1C[C@H]2O[C@@](C)([C@@H]1OC)n1c3ccccc3c3c4c(c5c6ccccc6n2c5c31)C(=O)NC4 [STAUROSPORINE] | – | – | – | – | – | – | – | – | – | – | – | – | EC50 (NALM-6 [7]): 1.4 µM; EC50 [8]: 0.35 µM |
| COC(=O)[C@]1(C)CCC[C@]2(C)c3cc(O)c(C(C)C)cc3C(=O)C[C@@H]12 | 37.4 | 242 | 154 | – | – | – | – | – | – | – | – | – | – |
| CC(C)c1cc2c(cc1O)[C@@]1(C)CCC[C@@](C)(C(=O)O)[C@@H]1CC2 | 8.9 | 12.1 | 85.8 | 54.1 | 71.4 | 58.1 | 58.1 | 43.6 | 1.6 | 1.2 | 1.5 | 2 | – |
